Only a selection was taken, and hits are over-represented in it overall.
Fibroblast inh – blocks proliferation of human lung fibroblasts. LL 47 human lung fibroblast viability, ATP luminescence; stronger effect = lower value. 85,000 compounds, 1.1% hits. viability, % at 10 µM;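 active = viability at or below 50% in the single dose screen; inactive = viability above 50%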;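 note: compound exposure lasted 72 h before the ATP readout; 100% = median luminescence of untreated cell-only wells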
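material = human LL 47 lung fibroblast cells | dosing = compounds added from tenfold dosing solution, 0.1% DMSO final | timing = overnight cell rest, 72 h compound treatment at 37 °C | measured by = CellTiter-Glo luminescence measuring cellular ATP | evaluation = % viability versus median cells-only luminescence | control set = cell-only wells, no compound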
H69AR growth 86K – growth inhibitors of human H69AR lung tumor cells. H69AR lung tumor viability, ATP luminescence, 72 h; stronger effect = lower value. viability, % at 10 µM. AID 598. 85,000 compounds, 6% hits;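 active = viability at or below 40%; inactive = viability above 40%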;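 note: multidrug resistant small cell line overexpressing MRP-1 efflux transporter; 100% = mean luminescence of untreated control wells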
bCat KO growth – beta-catenin-lacking colon tumor cell growth suppression; HCT116 beta-catenin knockout viability, CellTiter-Glo, 60 h; stronger effect = lower value; viability, % at 10 µM; 140,000 compounds, 1.5% hits; AID 818;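 active = viability at or under a set limit, the compound median less 4 SD, cut at about 6% in these data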;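 note: 0% = Hyamine 1622 control at 20 µM and 100% = untreated cell control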
HUVEC prolif 384 – inhibitors of human endothelial cell proliferation; HUVEC proliferation, CellTiter-Glo luminescence, 72 h; stronger effect = lower value; viability, % at 10 µM (by protocol); 86,000 compounds, 1.1% hits; AID 648;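 active = viability at or below 30%; inactive = viability above 30%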;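 note: 100% = median luminescence of DMSO-only cell control wells on each plate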
PTEN del growth – growth suppressors of cells with PTEN tumor suppressor deletion; HCT116 PTEN-null viability, CellTiter-Glo, 60 h; stronger effect = lower value; viability, % at 10 µM; 140,000 compounds, 1.2% hits; AID 827;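 active = viability at or below a set limit, 4 SD under the median of all tested compounds, cut at about 3.7% in these data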;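 note: PTEN knockout HCT116 line with beta catenin targeted HCT116 as companion control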
Numbers without * were called inactive; . = not tested or not shown.

SMILES | Fibroblast inh | H69AR growth 86K | bCat KO growth | HUVEC prolif 384 | PTEN del growth
CCOc1ccc(-c2[nH]ncc2-c2ccc(OC)c(OC)c2)c(O)c1 | 59 | 14* | 22 | 67 | 25
CCCC(C)NS(=O)(=O)c1ccc(OC)c(C)c1 (stereo unspecified) | 112 | 96 | 99 | 111 | 97
O=c1cc(CNc2ccc(Br)cc2)nc2sccn12 | . | . | 87 | . | 83
c1ccc(-c2noc(-c3ccc4ccccc4c3)n2)nc1 | 83 | 81 | 65 | 87 | 61
CCCCCCC(=O)N(O)C1CC(=O)N(c2ccc(Br)cc2)C1=O (stereo unspecified) | 81 | 33* | 78 | 82 | 80
O=c1[nH]c2cc3c(cc2cc1CN(CCc1ccccc1)Cc1nnnn1C1CCCC1)OCCO3 | 97 | 36* | 74 | 77 | 83
Oc1cccc2ccc(Nc3ccccn3)nc12 | 54 | 0.6* | 1.8* | 2.6* | 1.7*
COc1cc2c(cc1OC)C(C1C(=O)CCCC1=O)N(C(=O)CCl)CC2 (stereo unspecified) | . | . | 94 | . | 99
Cc1ccc(/C=N/Nc2ccnc3cc(Cl)ccc23)c(C)c1 | . | . | 1.3* | . | 1.6*
COc1cc(OC)c2nc(C)c3c(c2c1)N(c1ccc(O)cc1)CC3 | . | . | 4.5* | . | 5
CCN(CC)S(=O)(=O)c1cccc(NC(=O)c2cc(=O)[nH]c3ccccc23)c1 | . | . | 91 | . | 82
COc1cccc(C(=O)Nc2nnc(-c3ccc(F)cc3)o2)c1 | 91 | 37* | . | 56 | .
Clc1ccc(OCc2nn3c(-c4ccco4)nnc3s2)c(Cl)c1 | 94 | 34* | 93 | 102 | 91
COC(=O)c1c(C)oc2c1cc(NS(=O)(=O)c1cccs1)c1ccccc12 | 86 | 20* | 84 | 53 | 86
O=[N+]([O-])c1ccc(N=Nc2ccc(O)cc2O)cc1 | 40* | 3.2* | 1.9* | 18* | 2.4*
CCc1nc(SCC(=O)NCc2ccccc2)c2c(=O)n(C)c(=O)n(C)c2n1 | 94 | 27* | 95 | 87 | 84
COc1ccc2c(c1OC)C(=O)N1c3ccccc3C(=O)N(c3ccccc3F)C21 (stereo unspecified) | 98 | 3.7* | 50 | 65 | 54
Cc1ccc(NC(=O)c2cccc(S(=O)(=O)N(C)c3ccccc3)c2)cc1S(=O)(=O)N1CCOCC1 | . | . | 60 | . | 63
CCOC(=O)C1=C(C)Nc2sc(C(=O)c3ccc(OC)cc3)c(N)c2C1c1ccc(C(=O)OC)cc1 (stereo unspecified) | . | . | 75 | . | 77
O=C(O)/C=C/C(=O)NNC(=O)c1cccc(Br)c1 | . | . | 92 | . | 96
CCOC(=O)C1CCCN(CC(=O)Nc2c(C(=O)OC)[nH]c3ccc(Br)cc23)C1 (stereo unspecified) | 95 | 58 | 77 | 73 | 74
O=c1c(Cl)cc(Cl)nn1-c1ccccc1 | . | . | 4.1* | . | 2.7*
CCOc1ccccc1NC(C)C(=O)Nc1cc(C(F)(F)F)ccc1N1CCOCC1 (stereo unspecified) | . | . | 58 | . | 53
O=C(Nc1nc2ccccc2s1)c1ccc(Cl)s1 | 105 | 79 | 85 | 98 | 83
Cc1ccc(C(=O)c2no[n+]([O-])c2C(=O)c2ccc(C)cc2)cc1 | . | . | 87 | . | 89
SMILES | Fibroblast inh | H69AR growth 86K | bCat KO growth | HUVEC prolif 384 | PTEN del growth
CCc1c(C)nc(SC(C(=O)O)c2ccccc2)c(C#N)c1C (stereo unspecified) | . | . | 98 | . | 89
O=C(Cn1ncc(Cl)c(Cl)c1=O)NCC1CCCCC1 | . | . | 1.8* | . | 1.5*
Nc1c2c(nc3ccc(Br)cc13)N(c1ccccc1)CC2 | 94 | 32* | 76 | 78 | 63
COC(=O)c1ccc(Oc2nc(C(N)=O)cc(-c3ccccc3)n2)cc1 | 99 | 12* | 22 | 101 | 9
C=CCn1c(C)nc2c(c1=O)c1nc3ccccc3nc1n2-c1ccc(C)cc1 | 101 | 98 | . | 109 | .
CS(=O)(=O)c1ccc2nc(NC(=O)c3ccco3)sc2c1 | . | . | 95 | . | 87
S=C(Nc1ccccc1)c1ccccn1 | 96 | 1.2* | 31 | 93 | 10
Cc1ccc2nc(N(CCCN(C)C)C(=O)c3sc4ccccc4c3Cl)sc2c1 | . | . | 80 | . | 82
Cc1ccc(C2=NN(C(=O)CCl)C(c3cccs3)C2)o1 (stereo unspecified) | . | . | 3.6* | . | 2.1*
CC(NC(=O)CCl)c1ccc(Cl)c(Cl)c1 (stereo unspecified) | . | . | 2.9* | . | 3.8*
On1nnc2ccc3ccccc3c21 | . | . | 87 | . | 96
COc1ccc(OC)c(-c2cc(C(=O)N3CCN(c4ncccn4)CC3)c3ccccc3n2)c1 | 88 | 30* | 76 | 58 | 63
Cc1cc2n(n1)C(c1ccccc1)CC(c1ccc(Br)cc1)=N2 (stereo unspecified) | . | . | 80 | . | 73
COCCCNC(=O)c1ccc(Cn2c(=O)c3ccccc3n(Cc3ccccc3C)c2=O)cc1 | 88 | 19* | 97 | 59 | 84
Cc1ccc(CN(CC2CCCO2)C(=O)CN2C(=O)C(C(C)C)Oc3ccccc32)o1 (stereo unspecified) | 92 | 38* | 73 | 106 | 73
C=CCOc1ccc(/C=N/O)cc1Cl | . | . | 85 | . | 89
CCn1c2ccccc2c2nnc(SCCCn3c(=O)[nH]c4ccccc43)nc21 | 93 | 23* | 59 | 59 | 78
CC(=O)c1c(C(C)=O)c(C)n(Cc2ccccc2)c1C | 96 | 97 | 82 | 99 | 87
Cc1cccc(Nc2nc(N)c([N+](=O)[O-])c(N3CCN(C)CC3)n2)c1 | . | . | 76 | . | 67
COc1ccc([N+](=O)[O-])cc1NC(=O)c1ccc(N(Cc2ccccc2Cl)S(C)(=O)=O)cc1 | . | . | 91 | . | 80
Cc1nc(Nc2nc(-c3ccccc3)cc(=O)[nH]2)nc2ccccc12 | 13* | 14* | . | 5.0* | .
CCCCCSc1nc(N2CCOCC2)c2c(c1C#N)CC(C)(C)OC2 | 83 | 33* | 80 | 91 | 69
COC(=O)C1=C(O)C(C(=O)OC)C(c2ccc(C)cc2)C(C#N)(C#N)C1c1ccc(C)cc1 (stereo unspecified) | 83 | 4.0* | 21 | 80 | 18
N=C1S/C(=C\c2ccc(-c3cccc(Cl)c3)o2)C(=O)N1c1nccs1 | . | . | 5.4* | . | 2.9*
CCOc1cc2[nH]c(=S)n(CCCOC)c(=O)c2cc1OCC | 96 | 71 | 96 | 89 | 95
SMILES | Fibroblast inh | H69AR growth 86K | bCat KO growth | HUVEC prolif 384 | PTEN del growth
Cc1nn(-c2nc3ccccc3s2)c(N)c1-c1ccccc1 | 98 | 88 | 91 | 110 | 95
OC(COCc1ccc(Cl)cc1)CN1CCN(CC(O)COCc2ccc(Cl)cc2)CC1 (stereo unspecified) | 80 | 56 | 5.5* | 34 | 6
CCN(CC)c1ccc(/C=N/Nc2nc3ccccc3[nH]2)cc1 | . | . | 2.8* | . | 1.6*
COc1ccc(C(=O)Nc2ccccc2C(=O)NC(C(=O)NCc2ccco2)C(C)C)cc1 (stereo unspecified) | 39* | 1.2* | 1.2* | 44 | 2.0*
CC(CCc1ccccc1)NC(=O)COC(=O)C1CCC(C(C)(C)C)CC1 (stereo unspecified) | . | . | 82 | . | 83
COc1ccc(N=C2C(=O)Nc3c(C)cccc32)cc1 | 99 | 74 | 81 | 82 | 92
